9 molecules from ChEMBL document CHEMBL1145126, “Novel derivatives of benzo[b]thieno[2,3-c]quinolones: synthesis, photochemical synthesis, and antitumor evaluation” (J Med Chem, 2003) can be followed below.

Broadly, the IC50 is the midpoint of a concentration-inhibition curve.

In assay [1] the test system is Caco-2. The assay is described as follows: In vitro inhibitory effect on growth of human CaCo-2 tumor cell line. Format: functional, cell-based.
Assay [2] concerns HBL. The assay is described as follows: In vitro inhibitory effect on growth of human HBL tumor cell line. Format: functional, cell-based.
The subject of assay [3] is HeLa. The assay is described as follows: In vitro inhibitory effect on growth of human HeLa tumor cell line. The format is functional, cell-based.
Assay [4] has as its system HEp-2. Briefly: In vitro inhibitory effect on growth of human Hep-2 tumor cell line. The format is functional, cell-based.
Assay [5] has as its system MCF7. The assay is described as follows: In vitro inhibitory effect on growth of human MCF-7 tumor cell line. Format: functional, cell-based.
In assay [6] the test system is WI-38. Briefly: In vitro inhibitory effect on growth of human normal WI-38 cell line. The format is functional, cell-based.
Assay [7] deals with MIA PaCa-2. Briefly: In vitro inhibitory effect on growth of human MIAPaCa-2 tumor cell line. The format is functional, cell-based.
Assay [8] has as its system ME67.1. Briefly: In vitro inhibitory effect on growth of human ME 67.1 tumor cell line. The format is functional, cell-based.
Assay [9] has as its system ME67.3. The assay is described as follows: In vitro inhibitory effect on growth of human ME 67.3 tumor cell line. Format: functional, cell-based.
Assay [10] relates to Melanoma cell. The assay is described as follows: Percentage of apoptotic cells after treatment of Melanoma cells with 5*10e-6 M compound for 5 hr. The format is functional, Homo sapiens. The essentials: (§1)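 HBL melanoma cells seeded at 2 × 10^5 cells/mL, exposed after 48 h to compound for 5 h, then washed in PBS and stained with Annexin-V-FLUOS for 15 min at ambient temperature. Scored by fluorescence microscopy as apoptotic (green) cells over total cells.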

Assay [11] has as its system HBL. The assay is described as follows: Effect on adhesion of Melanoma cell line (HBL) at 10*10e-5 M at 1 hr incubation time. Format: functional, Homo sapiens. The essentials: (§2)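 HBL melanoma cells exposed to compound at the stated concentration and time; cells still attached to the plastic substratum quantified by MTT test. Result given as ratio (%) of treated to control cells; one of three parallel experiments reported.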

The test system of assay [12] is HBL. Briefly: Effect on adhesion of Melanoma cell line (HBL) at 10*10e-5 M at 24 hr incubation time. The format is functional, Homo sapiens. The method in brief:
as §2

Assay [13] concerns HBL. Briefly: Effect on adhesion of Melanoma cell line (HBL) at 10*10e-5 M at 2 hr incubation time. Format: functional, Homo sapiens. The method in brief: as §2
The subject of assay [14] is HBL. Briefly: Effect on adhesion of Melanoma cell line (HBL) at 10*10e-5 M at 3h incubation time. Format: functional, Homo sapiens. The method in brief:
as §2

Assay [15] has as its system HBL. The assay is described as follows: Effect on adhesion of Melanoma cell line (HBL) at 5*10e-6 M at 1 hr incubation time. Format: functional, Homo sapiens. The essentials:
as §2

The test system of assay [16] is HBL. Briefly: Effect on adhesion of Melanoma cell line (HBL) at 5*10e-6 M at 24 hr incubation time. The format is functional, Homo sapiens. The essentials: as §2
Assay [17] deals with HBL. The assay is described as follows: Effect on adhesion of Melanoma cell line (HBL) at 5*10e-6 M at 3h incubation time. The format is functional, Homo sapiens. The method in brief: as §2
In assay [18] the test system is Melanoma cell. The assay is described as follows: Percentage of apoptotic cells after treatment of Melanoma cells with 1*10e-5 M compound for 5 hr. Format: functional, Homo sapiens. The essentials:
as §1

The test system of assay [19] is Melanoma cell. Briefly: Percentage of apoptotic cells after treatment of Melanoma cells with 1*10e-6 M compound for 5 hr. Format: functional, Homo sapiens. The method in brief: as §1
In assay [20] the test system is HBL. The assay is described as follows: Effect on adhesion of Melanoma cell line (HBL) at 5*10e-6 M at 2 hr incubation time. Format: functional, Homo sapiens. The method in brief: as §2

As for `Cc1ccc2c(c1)sc1c(=O)n(CCCN(C)C)c3ccccc3c12`, the IC50 is 1700 nM in assay [1]; 1100 nM in assay [2]; 1000 nM in assay [3]; 3630 nM in assay [4]; 4500 nM in assay [5]; 2450 nM in [6]. The molecule also gave a half-maximal inhibitory concentration (IC50) in assay [7] of 1100 nM.

As to `CN(C)CCCN(C(=O)c1ccc2c(c1)sc1c(O)nc3ccccc3c12)c1ccccc1`, the IC50 in [1] was determined as 4790 nM; in [2] it was 670 nM; in [3] it was 34700 nM; in assay [4], 3160 nM; in [5] it was 19500 nM; in assay [6] it was 10000 nM. For the same molecule, in [7], it took 4790 nM to reach half-maximal inhibition (IC50).

On to `CN(C)CCCn1c(=O)c2sc3cc(F)ccc3c2c2ccccc21`, for which the concentration for half-maximal inhibition (IC50) in [1] came out at 980 nM; in assay [2], 3980 nM; in assay [3] it was 650 nM; in [4], 3160 nM; in assay [5], 4600 nM; in [6] it was 2900 nM. In [7], this molecule yielded a 50% inhibitory concentration (IC50) of 2500 nM.

Consider `CN(C)CCCn1c(=O)c2sc3cc([N+](=O)[O-])ccc3c2c2ccccc21`, for which the IC50 was 790 nM in [1]; 1200 nM in [2]; 1000 nM in assay [3]; 3540 nM in assay [4]; 5800 nM in assay [5]; 2400 nM in assay [6]. In addition, the half-inhibitory concentration (IC50) in assay [7] came out at 1250 nM.

On to `CN(C)CCCn1c(=O)c2sc3ccccc3c2c2ccccc21`, for which the 50% inhibitory concentration (IC50) in assay [1] was 620 nM; in assay [2], 580 nM; in assay [3] it was 2500 nM; in assay [4] it was 3630 nM; in assay [5], 4270 nM; in [6] it was 4500 nM. In assay [7], half-maximal inhibition (IC50) required 1400 nM.

For `CN(C)CCCNC(=O)c1ccc2c(c1)sc1c(O)nc3ccccc3c12`, the half-maximal inhibitory concentration (IC50) came to 3800 nM in assay [1]; 1000 nM in [2]; 6300 nM in [3]; 6600 nM in [4]; 10000 nM in [5]; 4400 nM in assay [6]. In [7], the midpoint of inhibition, the IC50, lay at 6600 nM.

For `CN(C)CCCn1c(=O)c2sc3cc(C(=O)Nc4ccccc4)ccc3c2c2ccccc21`, the IC50 came to 490 nM in assay [1]; 10 nM in assay [2]; 2800 nM in assay [3]; 1770 nM in [4]; 790 nM in assay [8]; 190 nM in [9]. Also, the concentration for half-maximal inhibition (IC50) came out at 2630 nM in assay [5], 2300 nM in [6] and 1000 nM in assay [7]. Also, the Apoptotic cell in assay [10] amounted to 29%; in assay [18], 35%; in assay [19], 9%. Besides, the Ratio was determined as 87% in [11]; 28% in assay [12]; 87% in [13]; 81% in [14]; 90% in assay [15]; 62% in assay [16]. Also, the Ratio is reported as 95% in assay [17] and 98% in assay [20].

For the molecule `COC(=O)c1ccc2c(c1)sc1c(=O)n(CCCN(C)C)c3ccccc3c12`, the 50% inhibitory concentration (IC50) came to 470 nM in [1]; 350 nM in [2]; 1300 nM in [3]; 650 nM in [4]; 590 nM in assay [5]; 1600 nM in [6]. The molecule further showed a 50% inhibitory concentration (IC50) in assay [7] of 1000 nM.

`COc1ccc2c(c1)sc1c(=O)n(CCCN(C)C)c3ccccc3c12`: the 50% inhibitory concentration (IC50) in [1] is 470 nM; in assay [2] it was 1580 nM; in assay [3], 850 nM; in [4], 2960 nM; in assay [5], 2200 nM; in [6], 2300 nM. Also, the IC50 in [7] is 510 nM.
